In article PMC4929832 (Nature, 2016):
pIC50: −log10 of the molar value.

Tests used:
[1] = target: IGF1R (Homo sapiens, UniProt P08069); test: kinase panel; assay type: biochemical
[2] = target: COX-1 (Homo sapiens, UniProt P23219); test: COX-1 assay; assay type: biochemical
[3] = target: NEK1 (Homo sapiens, UniProt Q96PY6); test: kinase panel; assay type: biochemical
[4] = target: FLT-4 (Homo sapiens, UniProt P35916); test: kinase panel; assay type: biochemical
[5] = target: FES (Homo sapiens, UniProt P07332); test: kinase panel; assay type: biochemical
FES, sequence (P07332 whole entry): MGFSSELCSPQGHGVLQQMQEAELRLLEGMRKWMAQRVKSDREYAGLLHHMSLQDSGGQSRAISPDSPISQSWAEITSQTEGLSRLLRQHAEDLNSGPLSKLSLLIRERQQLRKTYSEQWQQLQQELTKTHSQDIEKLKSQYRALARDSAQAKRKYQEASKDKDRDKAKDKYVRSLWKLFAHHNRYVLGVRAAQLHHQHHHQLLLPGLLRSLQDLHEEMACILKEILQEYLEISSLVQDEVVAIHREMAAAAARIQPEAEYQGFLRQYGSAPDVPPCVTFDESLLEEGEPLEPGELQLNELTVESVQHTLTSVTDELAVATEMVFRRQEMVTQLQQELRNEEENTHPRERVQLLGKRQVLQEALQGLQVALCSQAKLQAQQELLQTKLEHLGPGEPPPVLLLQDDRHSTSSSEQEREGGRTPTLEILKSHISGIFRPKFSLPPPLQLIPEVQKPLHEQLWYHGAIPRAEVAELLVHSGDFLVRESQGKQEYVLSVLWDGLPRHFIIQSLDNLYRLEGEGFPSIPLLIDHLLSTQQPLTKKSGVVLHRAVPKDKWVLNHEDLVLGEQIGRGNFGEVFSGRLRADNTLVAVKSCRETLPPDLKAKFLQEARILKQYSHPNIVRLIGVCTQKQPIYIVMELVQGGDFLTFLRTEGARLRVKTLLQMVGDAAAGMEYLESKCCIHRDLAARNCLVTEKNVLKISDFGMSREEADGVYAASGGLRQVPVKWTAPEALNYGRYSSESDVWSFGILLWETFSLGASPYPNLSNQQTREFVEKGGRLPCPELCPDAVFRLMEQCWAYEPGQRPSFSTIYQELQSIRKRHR

[6] = target: EPH-A3 (Homo sapiens, UniProt P29320); test: kinase panel; assay type: biochemical
[7] = target: PYK2 (Homo sapiens, UniProt Q14289); test: kinase panel; assay type: biochemical
[8] = target: Alpha1A adrenergic (Homo sapiens, UniProt P35348); test: Alpha1A adrenergic calcium flux assay; assay type: cell-based
[9] = target: NEK7 (Homo sapiens, UniProt Q8TDX7); test: kinase panel; assay type: biochemical
[10] = target: ARG (Homo sapiens, UniProt P42684); test: kinase panel; assay type: biochemical
[11] = target: Melanocortin MC3 receptor (Homo sapiens, UniProt P41968); test: Melanocortin MC3 receptor binding assay
[12] = tested on: exon19del/T790M EGFR Ba/F3 cells; test: Ba/F3 cell proliferation; assay type: cell-based; settings: EAI045 with cetuximab (10 μg/ml)
Procedure, shortened: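 Ba/F3 cells, either parental or stably expressing mutant EGFR lines described earlier, were exposed to the test compound for 72 hours. Cell numbers were set empirically. Growth was read by MTS assay. Each point was run in six wells, and each experiment was repeated at least three times. Curves were fitted by non-linear regression to a sigmoidal dose response.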

[13] = target: CLK2 (Homo sapiens, UniProt P49760); test: kinase panel; assay type: biochemical
CLK2, sequence (P49760 whole entry): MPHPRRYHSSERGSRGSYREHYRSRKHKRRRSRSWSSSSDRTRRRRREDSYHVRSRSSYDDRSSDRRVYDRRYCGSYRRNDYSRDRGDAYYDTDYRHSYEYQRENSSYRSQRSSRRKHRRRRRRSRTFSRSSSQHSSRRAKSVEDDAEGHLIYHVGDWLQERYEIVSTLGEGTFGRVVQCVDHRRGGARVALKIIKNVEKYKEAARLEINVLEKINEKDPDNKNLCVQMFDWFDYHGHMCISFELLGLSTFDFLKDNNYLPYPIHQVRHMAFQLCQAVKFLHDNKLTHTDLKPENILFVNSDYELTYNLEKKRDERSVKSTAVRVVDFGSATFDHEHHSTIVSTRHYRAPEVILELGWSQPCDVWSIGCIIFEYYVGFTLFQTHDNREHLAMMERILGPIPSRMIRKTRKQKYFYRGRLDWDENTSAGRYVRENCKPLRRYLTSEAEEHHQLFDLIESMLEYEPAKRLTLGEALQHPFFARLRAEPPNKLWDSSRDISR

[14] = target: EPH-A1 (Homo sapiens, UniProt P21709); test: kinase panel; assay type: biochemical
[15] = target: CHEK2 (Homo sapiens, UniProt O96017); test: kinase panel; assay type: biochemical
[16] = target: TBK1 (Homo sapiens, UniProt Q9UHD2); test: kinase panel; assay type: biochemical
TBK1, sequence (Q9UHD2 whole entry): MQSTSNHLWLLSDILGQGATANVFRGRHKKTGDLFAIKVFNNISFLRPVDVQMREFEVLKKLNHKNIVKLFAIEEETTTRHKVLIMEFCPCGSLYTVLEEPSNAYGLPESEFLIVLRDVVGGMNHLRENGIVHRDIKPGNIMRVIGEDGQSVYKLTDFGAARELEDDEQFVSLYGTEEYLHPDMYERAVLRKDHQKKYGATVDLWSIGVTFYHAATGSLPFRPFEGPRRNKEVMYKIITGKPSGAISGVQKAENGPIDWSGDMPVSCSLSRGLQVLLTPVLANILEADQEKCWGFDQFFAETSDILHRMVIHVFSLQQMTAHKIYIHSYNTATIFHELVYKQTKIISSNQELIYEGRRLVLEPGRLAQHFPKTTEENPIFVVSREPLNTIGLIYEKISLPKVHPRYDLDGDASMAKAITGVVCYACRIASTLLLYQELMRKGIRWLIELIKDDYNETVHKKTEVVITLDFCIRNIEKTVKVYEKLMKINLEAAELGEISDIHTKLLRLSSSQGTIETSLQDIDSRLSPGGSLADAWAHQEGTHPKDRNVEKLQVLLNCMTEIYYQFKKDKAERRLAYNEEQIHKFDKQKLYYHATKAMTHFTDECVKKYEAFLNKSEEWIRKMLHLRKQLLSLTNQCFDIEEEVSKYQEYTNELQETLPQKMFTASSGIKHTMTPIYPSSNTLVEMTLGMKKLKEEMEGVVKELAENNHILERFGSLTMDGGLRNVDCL

[17] = target: FYN (Homo sapiens, UniProt P06241); test: kinase panel; assay type: biochemical
[18] = target: CLK4 (Homo sapiens, UniProt Q9HAZ1); test: kinase panel; assay type: biochemical
CLK4, sequence (Q9HAZ1 whole entry): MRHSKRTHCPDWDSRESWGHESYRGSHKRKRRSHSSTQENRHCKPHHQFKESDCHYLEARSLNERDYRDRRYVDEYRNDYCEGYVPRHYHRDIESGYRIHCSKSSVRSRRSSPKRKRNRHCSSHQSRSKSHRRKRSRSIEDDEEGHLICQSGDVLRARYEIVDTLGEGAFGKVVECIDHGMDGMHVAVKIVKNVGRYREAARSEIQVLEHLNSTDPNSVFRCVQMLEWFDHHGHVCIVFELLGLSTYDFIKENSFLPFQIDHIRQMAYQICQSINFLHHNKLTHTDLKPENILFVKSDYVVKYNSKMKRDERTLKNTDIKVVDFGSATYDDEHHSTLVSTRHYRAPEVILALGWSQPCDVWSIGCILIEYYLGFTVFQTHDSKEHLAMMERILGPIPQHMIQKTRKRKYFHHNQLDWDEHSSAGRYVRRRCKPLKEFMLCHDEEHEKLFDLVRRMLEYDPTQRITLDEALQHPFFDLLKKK

[19] = target: CK1-GAMMA1 (Homo sapiens, UniProt Q9HCP0); test: kinase panel; assay type: biochemical
[20] = target: EPH-A2 (Homo sapiens, UniProt P29317); test: kinase panel; assay type: biochemical
EPH-A2, sequence (P29317 24-976): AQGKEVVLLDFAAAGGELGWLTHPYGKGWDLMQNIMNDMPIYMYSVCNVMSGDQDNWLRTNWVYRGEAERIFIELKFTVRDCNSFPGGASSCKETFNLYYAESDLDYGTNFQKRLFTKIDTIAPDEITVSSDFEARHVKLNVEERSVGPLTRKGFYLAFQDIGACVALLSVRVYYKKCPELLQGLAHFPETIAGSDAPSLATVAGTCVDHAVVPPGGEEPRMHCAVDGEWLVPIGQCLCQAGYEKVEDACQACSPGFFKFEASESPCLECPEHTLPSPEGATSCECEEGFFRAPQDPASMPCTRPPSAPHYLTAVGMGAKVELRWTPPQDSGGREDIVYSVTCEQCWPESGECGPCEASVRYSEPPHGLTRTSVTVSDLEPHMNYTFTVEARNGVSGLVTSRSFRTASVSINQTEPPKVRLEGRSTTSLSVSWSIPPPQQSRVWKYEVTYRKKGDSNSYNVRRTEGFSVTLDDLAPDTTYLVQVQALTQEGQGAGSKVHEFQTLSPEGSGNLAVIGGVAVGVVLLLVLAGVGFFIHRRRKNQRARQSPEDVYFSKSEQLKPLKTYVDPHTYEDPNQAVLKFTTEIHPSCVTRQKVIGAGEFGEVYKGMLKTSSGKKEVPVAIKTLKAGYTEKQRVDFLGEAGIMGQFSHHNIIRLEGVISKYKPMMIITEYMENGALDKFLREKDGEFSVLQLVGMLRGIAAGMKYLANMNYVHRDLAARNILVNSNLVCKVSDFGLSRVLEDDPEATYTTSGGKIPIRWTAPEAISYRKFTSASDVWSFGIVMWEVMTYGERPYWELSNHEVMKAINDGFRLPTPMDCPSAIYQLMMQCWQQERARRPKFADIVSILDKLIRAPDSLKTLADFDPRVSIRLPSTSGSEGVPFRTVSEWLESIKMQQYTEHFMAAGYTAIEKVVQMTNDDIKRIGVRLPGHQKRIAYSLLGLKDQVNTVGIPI

[21] = target: BRSK1 (Homo sapiens, UniProt Q8TDC3); test: kinase panel; assay type: biochemical
[22] = target: RET (Homo sapiens, UniProt P07949); test: kinase panel; assay type: biochemical
[23] = target: AMP-A1B1G1 (Homo sapiens, UniProt Q13131); test: kinase panel; assay type: biochemical
[24] = target: AKT1 (Homo sapiens, UniProt P31749); test: kinase panel; assay type: biochemical
[25] = target: RIPK2 (Homo sapiens, UniProt O43353); test: kinase panel; assay type: biochemical
[26] = target: DCAMKL2 (Homo sapiens, UniProt Q8N568); test: kinase panel; assay type: biochemical
[27] = target: LYNB (Homo sapiens, UniProt P07948); test: kinase panel; assay type: biochemical
[28] = target: SGK2 (Homo sapiens, UniProt Q9HBY8); test: kinase panel; assay type: biochemical
[29] = target: ALK2 (Homo sapiens, UniProt Q04771); test: kinase panel; assay type: biochemical
[30] = target: ERB-B2 (Homo sapiens, UniProt P04626); test: kinase panel; assay type: biochemical
[31] = target: CDK2-CYCLINA (Homo sapiens, UniProt P24941); test: kinase panel; assay type: biochemical
[32] = target: SGK3 (Homo sapiens, UniProt Q96BR1); test: kinase panel; assay type: biochemical
[33] = target: ARK5 (Homo sapiens, UniProt O60285); test: kinase panel; assay type: biochemical
[34] = target: NEK3 (Homo sapiens, UniProt P51956); test: kinase panel; assay type: biochemical
[35] = target: AKT3 (Homo sapiens, UniProt Q9Y243); test: kinase panel; assay type: biochemical
[36] = target: CAMK2D (Homo sapiens, UniProt Q13557); test: kinase panel; assay type: biochemical
[37] = tested on: panel of 250 protein kinases; test: Profiling against a panel of 250 protein kinases; assay type: biochemical; settings: 1 μM EAI045
[38] = target: AURORA-C (Homo sapiens, UniProt Q9UQB9); test: kinase panel; assay type: biochemical
[39] = target: MST2 (Homo sapiens, UniProt Q13188); test: kinase panel; assay type: biochemical
[40] = tested on: L858R/T790M/I941R EGFR Ba/F3 cells; test: Ba/F3 cell proliferation; assay type: cell-based; settings: Ba/F3 L858R/T790M/I941R versus L858R/T790M
Procedure, shortened: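 The I941R mutation was introduced into L858R/T790M EGFR by site-directed mutagenesis, and Ba/F3 stable clones were selected in puromycin (2 μg/ml). Cells were treated with the test compound for 72 h and growth was read by MTS assay. Points were run in six wells, with experiments repeated at least three times. Curves were fitted by non-linear regression to a sigmoidal dose response.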

IGF1R, sequence (P08069 31-1367): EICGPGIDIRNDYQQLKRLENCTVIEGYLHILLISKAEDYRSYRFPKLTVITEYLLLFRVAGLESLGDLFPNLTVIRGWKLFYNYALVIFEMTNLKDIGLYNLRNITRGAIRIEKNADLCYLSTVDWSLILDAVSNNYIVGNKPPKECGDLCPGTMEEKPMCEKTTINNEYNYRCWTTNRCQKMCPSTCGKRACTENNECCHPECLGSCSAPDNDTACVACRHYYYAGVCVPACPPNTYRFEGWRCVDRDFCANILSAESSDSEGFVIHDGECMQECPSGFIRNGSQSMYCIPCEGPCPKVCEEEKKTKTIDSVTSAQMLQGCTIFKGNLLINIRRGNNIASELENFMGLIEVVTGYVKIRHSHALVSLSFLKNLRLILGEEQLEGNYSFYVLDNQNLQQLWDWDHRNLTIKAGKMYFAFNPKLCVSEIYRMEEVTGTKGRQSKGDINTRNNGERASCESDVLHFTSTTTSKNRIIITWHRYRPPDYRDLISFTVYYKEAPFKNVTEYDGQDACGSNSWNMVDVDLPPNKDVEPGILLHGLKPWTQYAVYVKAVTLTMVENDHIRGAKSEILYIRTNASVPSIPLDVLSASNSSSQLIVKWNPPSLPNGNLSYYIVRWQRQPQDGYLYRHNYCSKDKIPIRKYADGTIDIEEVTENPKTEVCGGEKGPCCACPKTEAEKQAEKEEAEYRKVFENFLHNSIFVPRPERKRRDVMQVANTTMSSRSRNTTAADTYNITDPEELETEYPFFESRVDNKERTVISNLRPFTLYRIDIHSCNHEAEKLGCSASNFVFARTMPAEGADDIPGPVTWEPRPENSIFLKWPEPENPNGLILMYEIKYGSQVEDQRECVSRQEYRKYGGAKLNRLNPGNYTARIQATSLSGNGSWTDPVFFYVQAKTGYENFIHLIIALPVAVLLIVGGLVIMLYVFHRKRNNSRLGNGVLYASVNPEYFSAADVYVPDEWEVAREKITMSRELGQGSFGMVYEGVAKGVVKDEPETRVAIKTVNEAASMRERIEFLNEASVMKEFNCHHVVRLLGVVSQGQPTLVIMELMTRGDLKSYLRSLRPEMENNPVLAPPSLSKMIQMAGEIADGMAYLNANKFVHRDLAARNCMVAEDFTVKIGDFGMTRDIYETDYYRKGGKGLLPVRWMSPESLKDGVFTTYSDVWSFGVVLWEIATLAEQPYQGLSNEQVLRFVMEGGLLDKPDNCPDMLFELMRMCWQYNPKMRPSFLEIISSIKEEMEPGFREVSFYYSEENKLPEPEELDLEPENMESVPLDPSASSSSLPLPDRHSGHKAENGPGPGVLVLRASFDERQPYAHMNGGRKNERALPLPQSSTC

inhibition at 1 µM [1]: 4%
pIC50 [2]: < 4.52
inhibition at 1 µM [3]: 0%
inhibition at 1 µM [4]: 1%
inhibition at 1 µM [5]: 2%
inhibition at 1 µM [6]: 1%
inhibition at 1 µM [7]: 4%
pIC50 [8]: < 4.52
inhibition at 1 µM [9]: 0%
inhibition at 1 µM [10]: 2%
pIC50 [11]: < 4.52
inhibition at 1 µM [13]: 1%
inhibition at 1 µM [14]: 0%
inhibition at 1 µM [15]: 0%
inhibition at 1 µM [16]: 3%
inhibition at 1 µM [17]: 0%
inhibition at 1 µM [18]: 0%
inhibition at 1 µM [19]: 2%
inhibition at 1 µM [20]: 7%
inhibition at 1 µM [21]: 0%
inhibition at 1 µM [22]: 0%
inhibition at 1 µM [23]: 1%
inhibition at 1 µM [24]: 0%
inhibition at 1 µM [25]: 0%
inhibition at 1 µM [26]: 0%
inhibition at 1 µM [27]: 3%
inhibition at 1 µM [28]: 0%
inhibition at 1 µM [29]: 0%
inhibition at 1 µM [30]: 4%
inhibition at 1 µM [31]: 1%
inhibition at 1 µM [32]: 0%
inhibition at 1 µM [33]: 0%
inhibition at 1 µM [34]: 0%
inhibition at 1 µM [35]: 0%
inhibition at 1 µM [36]: 4%
inhibition at 1 µM [38]: 0%
inhibition at 1 µM [39]: 0%
SMILES: O=C(Nc1nccs1)C(c1cc(F)ccc1O)N1Cc2ccccc2C1=O (stereo not shown) [EAI045, 2-(5-fluoro-2-hydroxyphenyl)-2-(1-oxo-2,3-dihydro-1H-isoindol-2-yl)-N-(1,3-thiazol-2-yl)acetamide]
proliferation [12]: not inhibited
inhibition of other kinases in the panel [37]: ≤ 20%
sensitivity of proliferation to the allosteric inhibitor [40]: dramatically more sensitive
